# In ChEMBL document CHEMBL1143072, “Nitric oxide production inhibitory activity of flavonoids contained in trunk exudates of Dalbergia sissoo” (J Nat Prod, 2008):
# Tests used:
# J774.1 = assay: Inhibition of nitric oxide production in LPS induced mouse J774.1 cells; format: functional, cell-based
# In short: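 J774.1 cells are grown in DMEM with 10% FCS, penicillin and streptomycin. Adherent cells are plated at 1 × 10^5 cells/well and left 6 h at 37 °C in 5% CO2. Fresh medium with LPS 1 µg/mL and the compound at a range of concentrations is added for 24 h. Nitrite in the supernatant is measured with Griess reagent (10 min, room temperature, A550), with medium blank subtracted. % inhibition is taken against LPS-only wells. L-NMMA is the positive control.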
# [1] = Cytotoxicity against LPS induced mouse J774.1 cells by MTT assay; format: cell-based
# In short: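 LPS-stimulated J774.1 cells from the NO assay (1 × 10^5 cells/well, 24 h with LPS 1 µg/mL plus compound). After the supernatant is taken off, cells get fresh medium with MTT 2 mg/mL for 3 h at 37 °C in 5% CO2. Formazan is dissolved in DMSO and absorbance is read at 550 nm.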
# [2] = Inhibition of NO production in LPS induced mouse J774.1 cells by Griess assay
SMILES,IC50 (J774.1),Activity [1],IC50 [2]
C=C[C@H](C1=CC(=O)C=CC1=O)c1ccccc1,39.7 µM,,
C=C[C@H](C1=CC(=O)C(OC)=CC1=O)c1ccccc1,38.8 µM,,
COc1ccc(C(=O)/C=C/c2ccccc2)c(O)c1,5.4 µM,> 25 µM,
C=CC(c1ccccc1)C1(O)C(=O)C=C(OC)C(=O)C1O (configuration not stated),3.19 µM,> 100 µM,
CNC(=N)NCCC[C@H](N)C(=O)O [TILARGININE],31.6 µM,,27.1 µM
C=C[C@H](C1=CC(=O)C(OC)=CC1=O)c1ccc(O)cc1,11.5 µM,> 100 µM,
C=C[C@@H](c1ccccc1)c1cc(O)ccc1O,31.6 µM,,
COC1=CC(O)(C/C=C/c2ccccc2)C(OC)=CC1=O (configuration not stated),6.22 µM,,
